# Reference: the RNAGym collection of RNA variant scans (doi:10.1126/science.aae0568)
# This sample holds only a part of the variants without activity.
# B1: tRNA (parent)
# chain: GUUCCGUUGGCGUAAUGGUAACGCGUCUCCCUCCUAAGGAGAAGACUGCGGGUUCGAGUCCCGUACGGAACG
# Variants of: B1
# Test: yeast fitness relative to wild type (ratio to wild type); higher = fitter; tRNA-Arg(CCU), competitive growth, 37 C, YPD
# Summary of the method: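 Changes in genotype frequencies gave Darwinian fitness relative to wild type. Frequencies were read by 100-nucleotide paired-end sequencing of gene amplicons before and after pooled Saccharomyces cerevisiae strains, carrying tRNA-Arg(CCU) gene variants at the native locus, were competed in YPD at 37°C for 24 hours in six replicates. A genotype was kept only with ≥ 100 starting reads, and estimates < 0.5 were set to 0.5.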
row,Variant,yeast fitness
1,G12A C33U G63A,≤ 0.5
2,C11U U54A G58C,≤ 0.5
3,G12A C22A A36G A37G A57U,≤ 0.5
4,G12A U32C U47A C49G C60U,≤ 0.5
5,G12A C60U,0.777
6,G12A C60A,0.579
7,C11U U54C C61U,≤ 0.5
8,G12A A15U A21C U47A,≤ 0.5
9,G12A G41U,0.819
10,G12C A45C C61A,0.686
11,G12C C66A,0.676
12,G12A A43U A45C C49U G67C,≤ 0.5
13,G12C A43U A70C,0.521
14,U13A A14C A21C G25A C61A,≤ 0.5
15,G12A C30G,0.689
16,U13A C33U,0.754
17,G12A A15G A43C,≤ 0.5
18,G12C C22U U54C C61U,0.532
19,G12C U32G C33G G68C,≤ 0.5
20,G12A G38C,0.869
21,G12C U19A C27G A65C,0.557

row,Variant,yeast fitness
1,G12C A43G,0.694
2,G12C A43C,0.825
3,G12C C46U C49G A70U,0.526
4,G12C U53A,0.594
5,G12A A21U,0.729
6,G12A C30G A65U,≤ 0.5
7,C11U U28G C30A,≤ 0.5
8,U13A G50A,0.806
9,U13A G39A,0.782
10,G12A G48C U54C,0.567
11,G12A C49U,0.93
12,U13A A14U C49A,≤ 0.5
13,G12A G23A U28G C49U G56C A65U,0.526
14,G12C G58A C62U A69C,0.699
15,U13A G17A G51A C62U G67C,≤ 0.5
16,G12A U13A A37G A40G U59A,≤ 0.5
17,G12A C27A C29U,0.981
18,G12C A42G A45G,0.627
19,G12A C49U A65C,0.676
20,U13A C46U,0.875
21,U13A A21G,1.04

row,Variant,yeast fitness
1,U13A A40U A43C,0.693
2,G12A A40U G52C C60G,≤ 0.5
3,G12A A43G A69U,0.803
4,U13A U28C U32A,0.698
5,G12A G44C G50A,0.608
6,U13A U32C G63A,0.572
7,G12C G18C U35A G39A U53A,≤ 0.5
8,G12A A20C A43U U47C C62U A70C,≤ 0.5
9,G12A U13C A15C C46G,≤ 0.5
10,U13A C24U C49G,≤ 0.5
11,U13A C29G A43G,≤ 0.5
12,G12C A20C G58C A70U,≤ 0.5
13,G12A A20U U32A C49G G63A A65U,0.535
14,G12A U13A A65C,≤ 0.5
15,G12C A20C G48A,0.749
16,G12C A15G A45G G50C A69C,≤ 0.5
17,G12A A43U A45C G67C,0.542
18,U13A C46U G67C,0.53
19,U13A A20C A70C,≤ 0.5
20,U13A A45G,0.92
21,U13A G41C G52A,≤ 0.5

row,Variant,yeast fitness
1,G12C C46A G68U,≤ 0.5
2,G12C C27G U35A G52A A57G A69U A70U,≤ 0.5
3,G12C A43U U59A A69G,≤ 0.5
4,U13A C27G G52A U53C G63C,≤ 0.5
5,U13A C22G G25C C27U C30G A36G C55A A69U,≤ 0.5
6,U13A C55U A65C,0.596
7,G12A A57G A69C,≤ 0.5
8,G12C U16A C24G G58C C61G,≤ 0.5
9,U13A A37G,0.714
10,G12C A43G U54C A69C A70C,≤ 0.5
11,U13A U19A A42U G51C,≤ 0.5
12,U13A A15C U54G C66G G67C,≤ 0.5
13,U13A C27U C61A,0.619
14,G12A A43U G58C,0.632
15,G12C U59A A69C,≤ 0.5
16,G12C U32G C33G G67C,≤ 0.5
17,G12C G38A,0.687
18,G12C A20U C33U C66U,≤ 0.5
19,G12A A15G A43C A65G,≤ 0.5
20,G12A U35C G41A G51C,≤ 0.5
21,U13A A42U G63A,0.699
